Experimental data: ChEMBL document CHEMBL4342410, “Design and Discovery of N-(3-(2-(2-Hydroxyethoxy)-6-morpholinopyridin-4-yl)-4-methylphenyl)-2-(trifluoromethyl)isonicotinamide, a Selective, Efficacious, and Well-Tolerated RAF Inhibitor Targeting RAS Mutant Cancers: The Path to the Clinic” (J Med Chem, 2020)
In brackets after ≈: the same amount, converted by molar mass.

Legend:
[1] = biological target: T1, Serine/threonine-protein kinase B-raf (Homo sapiens, UniProt P15056); test: Binding affinity to wild-type human partial length BRAF (S429 to E741 residues) expressed in mammalian expression system at 1 uM by Kinomescan method relative to control
Calu-6 [2] = test: Antiproliferative activity against human Calu6 cells harboring KRAS Q61K mutant assessed as reduction in cell viability after 72 hrs by CellTiter-Glo assay; format: functional, cell-based; conditions: Calu-6, 72 h
[3] = Cmax in mouse at 4 mg/kg, po; format: ADME, organism-based; design: dose 4 mg/kg, route oral; conditions: in vivo
[4] = AUC (infinity) in dog at 0.4 mg/kg, po; format: ADME, organism-based, Canis lupus familiaris; design: dose 0.4 mg/kg, time infinity, route oral; conditions: in vivo
[5] = Solubility of compound in pH 6.8 Cl-free PBS buffer by shake-flask assay; format: physicochemical
How it was run: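 Shake-flask solubility measured in chloride-free PBS at pH 6.8.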

Cytochrome P450 3A4 = Cytochrome P450 3A4 (Homo sapiens, UniProt P08684); test: Time dependent inhibition of CYP3A4 in human liver microsomes assessed as inactivation rate constant at 10 uM using midazolam as substrate incubated prior to substrate addition and measured after 6 mins in presence of NADPH; format: ADME; conditions: 0.1 h
How it was run: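 Human liver microsomes (0.5 mg/mL) preincubated with test compound at 10 µM and 1 mM NADPH in phosphate buffer at 37 °C for 0, 5, 15 and 30 min. Mixture then diluted 20-fold and incubated with midazolam (20 µM) at 37 °C for 6 min to measure residual CYP3A4 activity. kobs taken as the initial rate of decline of activity versus preincubation time.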

Rattus norvegicus = test: In vivo inhibition of CRAF in po dosed nude rat xenografted with human Calu6 cells harboring KRAS Q61K mutant assessed as reduction in tumor MEK phosphorylation administered as single dose measured after 1 to 48 hrs by sandwich ELISA; format: functional, organism-based
How it was run: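 Calu-6 (KRAS Q61K) xenograft-bearing nude rats were given a single oral dose of 15, 35, 75 or 150 mg/kg. Tumor and blood were sampled at 1, 4, 7, 24 and 48 h post-dose. Tumor pMEK was quantified by MSD immunoassay and expressed as percent pMEK. Free plasma exposure was determined in parallel.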

[6] = Cmax in nude rat xenografted with human Calu6 cells harboring KRAS Q61K mutant at 150 mg/kg, po administered daily for 18 days starting from day 13 post tumor implantation and measured on day 31; format: ADME, organism-based; design: dose 150 mg/kg, route oral; conditions: in vivo
How it was run: (§1)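 Nude rats carrying Calu-6 (KRAS Q61K) NSCLC xenografts were dosed p.o. once daily at 15, 35, 75 or 150 mg/kg from day 13 to day 31 after implant. Plasma was collected after the last dose and drug concentration was measured. AUC and Cmax were calculated per dose on day 31.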

[7] = Volume of distribution at steady state in dog at 0.2 mg/kg, iv or 0.4 mg/kg, po; format: ADME, organism-based, Canis lupus familiaris; conditions: in vivo, read-out: Vdss
[8] = Time of last measurable concentration in nude rat xenografted with human Calu6 cells harboring KRAS Q61K mutant at 15 mg/kg, po administered daily for 18 days starting from day 13 post tumor implantation and measured on day 31; format: ADME, organism-based; conditions: in vivo, 432 h
How it was run: (§2)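 Calu-6 xenograft nude rats were dosed orally once daily at 15, 35, 75 or 150 mg/kg from day 13 after implantation to day 31. Plasma was collected after the last dose on day 31, drug concentrations were measured, and PK parameters including AUC were calculated for each dose.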

[9] = AUC (infinity) in mouse at 4 mg/kg, po; format: ADME, organism-based; design: dose 4 mg/kg, route oral, time infinity; conditions: in vivo
[10] = biological target: Platelet-derived growth factor receptor beta (Homo sapiens, UniProt P09619); test: Binding affinity to wild-type human partial length PDGFRB (V582 to Y1009 residues) expressed in bacterial expression system at 1 uM by Kinomescan method relative to control
How it was run: (§3)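 KINOMEscan competition binding panel of about 456 kinases, compound tested at 1 μM. Activity is given as % of control = [(test signal − positive control signal)/(negative control signal − positive control signal)] × 100.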

[11] = Volume of distribution at steady state in mouse at 2 mg/kg, iv or 4 mg/kg, po; format: ADME, organism-based; conditions: in vivo, read-out: Vdss
[12] = Time of last measurable concentration in nude rat xenografted with human Calu6 cells harboring KRAS Q61K mutant at 35 mg/kg, po administered daily for 18 days starting from day 13 post tumor implantation and measured on day 31; format: ADME, organism-based; conditions: in vivo, 432 h; how it was run: as §2
[13] = Clearance in dog at 0.2 mg/kg, iv or 0.4 mg/kg, po; format: ADME, organism-based, Canis lupus familiaris; conditions: in vivo
[14] = Time at which free plasma concentration stays above in vitro IC50 for CRAF in human Calu6 cells assessed as reduction MEK phosphorylation in nude rat xenografted with human Calu6 cells harboring KRAS Q61K mutant at 150 mg/kg, po; format: ADME, organism-based; conditions: in vivo
Calu-6 [15] = test: Antitumor activity against human Calu6 cells harboring KRAS Q61K mutant xenografted in nude rat assessed as tumor growth at 15 mg/kg, po administered daily for 18 days starting from day 13 post tumor implantation and measured on day 31 relative to control; format: functional
How it was run: (§4)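 Nude rats bearing Calu-6 (KRAS Q61K) human NSCLC xenografts received vehicle or drug p.o. daily at 15, 35, 75 or 150 mg/kg. Dosing began 13 days after tumor implantation and ran to day 31, i.e. 18 days of treatment. Tumor volumes were read out as %T/C or % regression versus vehicle on day 31. Body weight was also tracked.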

[16] = biological target: Epithelial discoidin domain-containing receptor 1 (Homo sapiens) (UniProt Q08345); test: Binding affinity to wild-type human partial length DDR1 (R565 to V876 residues) expressed in bacterial expression system at 1 uM by Kinomescan method relative to control; how it was run: as §3
[17] = biological target: Voltage-gated inwardly rectifying potassium channel KCNH2 (Homo sapiens, UniProt Q12809); test: Inhibition of human ERG by patch clamp method
How it was run: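 hERG inhibition measured by manual patch clamp.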

[18] = AUC (0 to 24 hrs) in nude rat xenografted with human Calu6 cells harboring KRAS Q61K mutant at 75 mg/kg, po administered daily for 18 days starting from day 13 post tumor implantation and measured on day 31; format: ADME, organism-based; design: time < 24 hr, dose 75 mg/kg, route oral; conditions: in vivo; how it was run: as §1
[19] = AUC (0 to 24 hrs) in nude rat xenografted with human Calu6 cells harboring KRAS Q61K mutant at 15 mg/kg, po administered daily for 18 days starting from day 13 post tumor implantation and measured on day 31; format: ADME, organism-based; design: dose 15 mg/kg, time < 24 hr, route oral; conditions: in vivo; how it was run: as §1
[20] = biological target: T1, Serine/threonine-protein kinase B-raf; test: Inhibition of full-length BRAF (unknown origin)
Calu-6 [21] = test: Antitumor activity against human Calu6 cells harboring KRAS Q61K mutant xenografted in nude rat assessed as tumor regression at 150 mg/kg, po administered daily for 18 days starting from day 13 post tumor implantation and measured on day 31 relative to control; format: functional; how it was run: as §4
[22] = AUC (0 to 24 hrs) in nude rat xenografted with human Calu6 cells harboring KRAS Q61K mutant at 35 mg/kg, po administered daily for 18 days starting from day 13 post tumor implantation and measured on day 31; format: ADME, organism-based; design: dose 35 mg/kg, time < 24 hr, route oral; conditions: in vivo; how it was run: as §1
[23] = tested on: RAF proto-oncogene serine/threonine-protein kinase (Homo sapiens), P04049 [Y340E,Y341E]; test: Binding affinity to CRAF Y340E/Y341E mutant (unknown origin) assessed as dissociation half life by rapid dilution method
How it was run: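 Full-length CRAF carrying activating Y340E/Y341E was used in a kinase activity assay. Dissociation was measured by the rapid dilution method, and recovery of enzyme activity was followed over 6 hours of incubation. The dissociation half-life was derived from that recovery.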

T1 sequence (P15056 whole entry, the tested form may be a part): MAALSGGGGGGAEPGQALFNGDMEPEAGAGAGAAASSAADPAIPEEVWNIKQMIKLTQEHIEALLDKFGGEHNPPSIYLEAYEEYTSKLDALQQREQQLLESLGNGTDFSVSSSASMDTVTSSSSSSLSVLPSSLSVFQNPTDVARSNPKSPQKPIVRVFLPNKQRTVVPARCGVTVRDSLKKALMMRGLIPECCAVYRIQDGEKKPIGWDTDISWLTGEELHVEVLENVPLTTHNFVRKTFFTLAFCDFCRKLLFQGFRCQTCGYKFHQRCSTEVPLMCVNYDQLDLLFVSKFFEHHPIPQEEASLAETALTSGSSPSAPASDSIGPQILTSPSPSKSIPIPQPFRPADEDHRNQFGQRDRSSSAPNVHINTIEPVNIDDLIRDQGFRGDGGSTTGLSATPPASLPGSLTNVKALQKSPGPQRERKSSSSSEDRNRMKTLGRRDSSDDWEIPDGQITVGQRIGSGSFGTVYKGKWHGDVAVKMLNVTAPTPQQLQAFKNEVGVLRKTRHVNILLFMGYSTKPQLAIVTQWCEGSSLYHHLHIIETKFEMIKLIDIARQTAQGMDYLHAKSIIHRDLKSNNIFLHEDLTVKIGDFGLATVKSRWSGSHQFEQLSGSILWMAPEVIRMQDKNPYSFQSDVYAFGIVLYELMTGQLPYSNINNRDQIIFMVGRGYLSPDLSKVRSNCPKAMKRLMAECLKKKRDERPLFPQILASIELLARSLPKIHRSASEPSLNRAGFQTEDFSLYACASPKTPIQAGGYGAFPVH
Chain of Cytochrome P450 3A4 (P08684 whole entry): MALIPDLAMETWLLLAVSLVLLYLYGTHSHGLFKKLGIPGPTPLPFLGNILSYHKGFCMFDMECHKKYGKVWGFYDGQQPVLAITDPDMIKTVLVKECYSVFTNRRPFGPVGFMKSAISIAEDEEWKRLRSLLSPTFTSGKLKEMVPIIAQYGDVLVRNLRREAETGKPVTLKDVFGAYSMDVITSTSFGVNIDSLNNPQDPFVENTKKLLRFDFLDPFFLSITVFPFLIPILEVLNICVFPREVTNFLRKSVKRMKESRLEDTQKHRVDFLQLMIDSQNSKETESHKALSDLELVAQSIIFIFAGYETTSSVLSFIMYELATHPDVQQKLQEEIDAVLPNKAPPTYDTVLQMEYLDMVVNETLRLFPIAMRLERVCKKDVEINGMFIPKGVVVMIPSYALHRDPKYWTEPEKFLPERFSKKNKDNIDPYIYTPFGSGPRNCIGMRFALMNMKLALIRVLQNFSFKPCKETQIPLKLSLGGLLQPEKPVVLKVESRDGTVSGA
Chain of Epithelial discoidin domain-containing receptor 1 (Homo sapiens) (Q08345 whole entry, the tested form may be a part): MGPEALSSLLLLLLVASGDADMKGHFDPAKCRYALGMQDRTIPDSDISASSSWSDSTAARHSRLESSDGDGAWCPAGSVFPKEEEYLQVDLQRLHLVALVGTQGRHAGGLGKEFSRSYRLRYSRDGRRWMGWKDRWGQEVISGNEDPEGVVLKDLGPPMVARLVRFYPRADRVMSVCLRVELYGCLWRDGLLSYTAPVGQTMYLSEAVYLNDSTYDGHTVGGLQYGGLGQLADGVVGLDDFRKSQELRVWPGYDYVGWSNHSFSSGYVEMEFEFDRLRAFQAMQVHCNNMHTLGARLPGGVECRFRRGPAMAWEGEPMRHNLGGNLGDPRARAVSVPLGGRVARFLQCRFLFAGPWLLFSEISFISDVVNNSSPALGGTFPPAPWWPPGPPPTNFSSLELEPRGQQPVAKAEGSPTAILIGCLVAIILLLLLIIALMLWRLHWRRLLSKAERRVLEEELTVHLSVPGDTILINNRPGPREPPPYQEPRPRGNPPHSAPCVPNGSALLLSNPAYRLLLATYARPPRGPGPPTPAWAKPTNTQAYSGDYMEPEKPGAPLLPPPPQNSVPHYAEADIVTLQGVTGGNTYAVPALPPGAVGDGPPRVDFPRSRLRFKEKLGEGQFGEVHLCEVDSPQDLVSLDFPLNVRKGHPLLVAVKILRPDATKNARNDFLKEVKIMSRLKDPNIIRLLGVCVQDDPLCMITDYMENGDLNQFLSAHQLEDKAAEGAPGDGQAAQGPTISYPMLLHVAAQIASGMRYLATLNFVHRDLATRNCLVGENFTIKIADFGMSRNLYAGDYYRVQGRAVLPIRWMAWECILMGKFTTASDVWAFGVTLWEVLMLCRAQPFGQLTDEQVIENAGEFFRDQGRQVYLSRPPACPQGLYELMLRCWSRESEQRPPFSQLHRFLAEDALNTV
Chain of Platelet-derived growth factor receptor beta (P09619 whole entry, the tested form may be a part): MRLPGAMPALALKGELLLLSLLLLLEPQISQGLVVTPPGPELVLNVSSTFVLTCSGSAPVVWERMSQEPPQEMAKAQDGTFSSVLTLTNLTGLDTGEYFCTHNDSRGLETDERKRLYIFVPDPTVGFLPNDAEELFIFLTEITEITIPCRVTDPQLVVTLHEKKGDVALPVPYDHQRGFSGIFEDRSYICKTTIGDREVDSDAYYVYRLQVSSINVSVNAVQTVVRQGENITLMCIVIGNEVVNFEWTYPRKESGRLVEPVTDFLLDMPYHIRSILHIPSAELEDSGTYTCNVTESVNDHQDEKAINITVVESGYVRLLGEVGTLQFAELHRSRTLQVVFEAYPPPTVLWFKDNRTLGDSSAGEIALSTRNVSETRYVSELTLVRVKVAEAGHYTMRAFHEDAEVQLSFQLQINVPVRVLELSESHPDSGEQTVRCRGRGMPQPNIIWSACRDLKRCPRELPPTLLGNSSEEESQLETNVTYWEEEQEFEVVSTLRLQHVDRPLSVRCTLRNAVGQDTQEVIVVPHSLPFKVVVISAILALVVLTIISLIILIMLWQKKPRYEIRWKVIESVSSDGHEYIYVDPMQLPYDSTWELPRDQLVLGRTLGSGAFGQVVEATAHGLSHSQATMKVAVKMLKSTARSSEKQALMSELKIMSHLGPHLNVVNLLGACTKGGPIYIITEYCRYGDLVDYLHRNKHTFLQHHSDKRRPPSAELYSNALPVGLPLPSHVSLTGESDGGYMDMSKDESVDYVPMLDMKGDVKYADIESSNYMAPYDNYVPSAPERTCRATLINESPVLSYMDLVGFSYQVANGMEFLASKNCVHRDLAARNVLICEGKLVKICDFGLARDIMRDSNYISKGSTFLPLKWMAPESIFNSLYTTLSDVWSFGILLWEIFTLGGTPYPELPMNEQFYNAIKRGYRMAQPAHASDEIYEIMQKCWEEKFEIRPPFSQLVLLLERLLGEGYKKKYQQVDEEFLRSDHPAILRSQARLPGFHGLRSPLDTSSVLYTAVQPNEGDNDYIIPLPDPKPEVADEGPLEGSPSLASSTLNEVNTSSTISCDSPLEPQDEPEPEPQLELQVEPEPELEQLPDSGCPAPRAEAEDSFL
Chain of Voltage-gated inwardly rectifying potassium channel KCNH2 (Q12809 whole entry): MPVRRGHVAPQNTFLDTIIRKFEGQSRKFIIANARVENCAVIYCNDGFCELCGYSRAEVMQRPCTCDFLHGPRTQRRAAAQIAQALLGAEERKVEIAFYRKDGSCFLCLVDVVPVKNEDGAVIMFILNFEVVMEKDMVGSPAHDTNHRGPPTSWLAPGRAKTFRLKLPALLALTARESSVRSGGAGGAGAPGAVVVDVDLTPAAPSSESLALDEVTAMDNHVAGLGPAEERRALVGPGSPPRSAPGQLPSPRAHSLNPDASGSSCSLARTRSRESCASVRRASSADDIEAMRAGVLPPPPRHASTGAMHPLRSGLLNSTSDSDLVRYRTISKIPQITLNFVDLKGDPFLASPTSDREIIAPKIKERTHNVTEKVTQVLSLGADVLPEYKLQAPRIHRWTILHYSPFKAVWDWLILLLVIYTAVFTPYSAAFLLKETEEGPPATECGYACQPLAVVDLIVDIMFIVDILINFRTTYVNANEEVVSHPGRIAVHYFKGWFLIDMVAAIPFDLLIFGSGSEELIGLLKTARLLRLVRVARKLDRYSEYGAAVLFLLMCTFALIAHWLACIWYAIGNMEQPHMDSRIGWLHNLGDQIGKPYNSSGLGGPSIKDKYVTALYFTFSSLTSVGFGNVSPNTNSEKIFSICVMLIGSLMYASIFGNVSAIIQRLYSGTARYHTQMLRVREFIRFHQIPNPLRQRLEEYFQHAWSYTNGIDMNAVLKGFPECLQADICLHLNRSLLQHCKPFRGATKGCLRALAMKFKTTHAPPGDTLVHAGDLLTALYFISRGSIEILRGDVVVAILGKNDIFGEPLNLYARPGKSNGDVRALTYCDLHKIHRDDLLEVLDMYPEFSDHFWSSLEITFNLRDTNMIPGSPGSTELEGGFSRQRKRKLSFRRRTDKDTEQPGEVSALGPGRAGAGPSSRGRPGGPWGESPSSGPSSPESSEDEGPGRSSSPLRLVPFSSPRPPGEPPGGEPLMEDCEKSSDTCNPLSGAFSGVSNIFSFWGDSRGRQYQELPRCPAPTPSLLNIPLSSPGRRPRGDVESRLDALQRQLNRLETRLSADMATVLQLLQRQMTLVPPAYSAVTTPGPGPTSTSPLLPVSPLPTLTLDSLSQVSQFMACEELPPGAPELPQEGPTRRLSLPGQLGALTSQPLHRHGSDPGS

Work on `Cc1ccc(NC(=O)c2ccnc(C(F)(F)F)c2)cc1-c1cc(OCCO)nc(N2CCOCC2)c1` [NAPORAFENIB] yielded an Activity [1] of over 98%, an EC50 (Calu-6 [2]) of 280 to 470 nM and a Cmax [3] of 1.6 µM. It also gave an AUC(0-inf) [4] of 3.1 µM·h, a solubility thermodynamic [5] of 20 µM (≈ 10 µg/mL) and a K (Cytochrome P450 3A4) of 0.01 min⁻¹. For the same molecule, the inhibition (Rattus norvegicus) was “Dose-dependent effect”, the Cmax [6] was 12.7 µM and the Vd [7] was 1.7 L/kg. For the same molecule, the Tlast [8] was 24 h, the AUC(0-inf) [9] was 4.3 µM·h and the Activity [10] was over 99%. For the same molecule, the Vd [11] was 2.1 L/kg, the Tlast [12] was 24 h and the clearance [13] was 3.5 mL/min/kg. For the same molecule, the “T>IC50” value [14] was 24 h, the T/C (Calu-6 [15]) was 29% and the Activity [16] was over 99%. The IC50 [17] was over 10000 nM, the AUC at 24 h [18] was 105 µM·h and the AUC at 24 h [19] was 7.91 µM·h. The IC50 [20] was 0.4 nM, the Activity (Calu-6 [21]) was 56% and the AUC at 24 h [22] was 25.2 µM·h. For the same molecule, the T1/2 [23] was over 6.5 h.
